Experimental data taken from ChEMBL document CHEMBL2424538, “Synthesis, resolution, and biological evaluation of atropisomeric (aR)- and (aS)-16-methyllamellarins N: unique effects of the axial chirality on the selectivity of protein kinases inhibition” (J Med Chem, 2013).
Activity calls are given as the source filed them. The rule behind the calls is not given here.

Assays:
Bos taurus = species: Bos taurus; test: Inhibition of calf thymus DNA topoisomerase 1-mediated relaxation of supercoiled pBR322 plasmid DNA at 50 uM 30 mins by ethidium bromide staining
HeLa = test: Cytotoxicity against human HeLa cells after 72 hrs by colony formation assay; assay type: functional, cell-based
Summary of the method: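 HeLa cells, 100−150 per well, cultured 72 h at 37 °C under 5% CO2 with varying compound concentrations in MEM with 10% fetal calf serum plus penicillin/streptomycin. Colonies (clusters of ≥40 cells) counted after methylene blue staining. Duplicates, at least four concentrations; IC50 by least-squares fit to logarithm-probit analysis.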

[1] = Inhibition of M-phase starfish oocytes CDK1/cyclin B using [gamma-33P]ATP after 30 mins; parameters: species or system Marthasterias glacialis; conditions: oocyte
Summary of the method: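 CDK1/cyclin B extracted from oocytes in homogenization buffer, affinity-purified on p9CKShs1-Sepharose and eluted with free p9CKShs1. Activity measured in buffer C with 1 mg/mL histone H1 and 15 μM [γ-33P]ATP, 30 min at 30 °C. Read-out: 33P captured on P81 phosphocellulose by scintillation counting; blank subtracted; activity as % of uninhibited control; DMSO controls.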

[2] = biological target: Glycogen synthase kinase-3 (Sus scrofa, UniProt B2LUN4+I6LNT8); test: Inhibition of porcine brain GSK-3alpha/beta using GS-1 peptide and [gamma-33P]ATP as substrate after 30 mins
Summary of the method: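 GSK-3α/β purified on immobilized axin, diluted 1/100 in 1 mg/mL BSA with 10 mM DTT. Substrate GS-1 phosphopeptide (5 μL of 4 μM), buffer A pH 7.5, 15 μM [γ-33P]ATP, 30 min at 30 °C. Radioactivity on P81 paper counted; blank subtracted; results as % of activity without inhibitor.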

[3] = biological target: Dual specificity tyrosine-phosphorylation-regulated kinase 1A (Homo sapiens, UniProt Q13627); test: Inhibition of human recombinant DYRK1A expressed in Escherichia coli using [gamma-33P]ATP after 30 mins
Summary of the method: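 Enzyme (DYRK1A GST fusion purified on glutathione-agarose) assayed like CDK1/cyclin B: buffer C, 1 mg/mL histone H1, 15 μM [γ-33P]ATP, 30 min at 30 °C, P81 filter capture, scintillation counting, % of activity without inhibitor.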

IMR-32 = test: Cytotoxicity against human IMR32 cells after 72 hrs by MTS assay; assay type: functional, cell-based; conditions: IMR-32, 72 h
Summary of the method: (§1)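 Neuroblastoma cells grown in DMEM with 2 mM L-glutamine, antibiotics and 10% FCS; viability read by MTS reduction. Triplicate assays, values within 10%. IC50 estimated graphically from dose−response curves of at least six inhibitor concentrations.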

[4] = Cytotoxicity against human SH-SY5Y cells after 72 hrs by MTS assay; assay type: functional, cell-based; summary of the method: as §1
[5] = Inhibition of porcine brain CK1delta/epsilon using CKS peptide and [gamma-33P]ATP as substrate after 30 mins; parameters: species or system Sus scrofa
Summary of the method: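 CK1δ/ε affinity-purified on immobilized axin fragment. Reaction captured on P81 phosphocellulose, washed in 1% phosphoric acid, scintillation counted; blanks subtracted; activity as % of no-inhibitor control, DMSO controls.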

Row | Compound | inhibition (Bos taurus) | IC50 (HeLa) [nM] | IC50 [1] [nM] | IC50 [2] [nM] | IC50 [3] [nM] | IC50 (IMR-32) [nM] | IC50 [4] [nM] | IC50 [5] [nM]
1 | COc1cc(-c2c3c4cc(OC)c(O)cc4oc(=O)c3n3ccc4cc(O)c(OC)cc4c23)ccc1O | Active | – | – | – | – | – | – | –
2 | CC[C@@]1(O)C(=O)OCc2c1cc1n(c2=O)Cc2cc3ccccc3nc2-1 | Active | – | – | – | – | – | – | –
3 | COc1ccc(-c2c3c4cc(OC)c(O)cc4oc(=O)c3n3ccc4cc(O)c(OC)cc4c23)cc1O | Active | 32 | 70 | 5 | 35 | 19 | 40 | > 10000
